Experiment [1] in a line: (§1) Cytotoxicity against human Hep G2 after 48 hrs by MTT assay. The note with it: HepG2, 48 h. In kind it is functional. The essentials: (§2)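 Cells grown in RPMI 1640 with 10% FBS, trypsinized at 70% confluence; 1.0 × 10^4 cells per well cultured 24 h before treatment. Compounds at 100-3.125 µM, vehicle 0.1% DMSO, 48 h exposure; MTT read at 570 nm. IC50 where 100 × (C − T)/(C − B) = 50, derived by LOGIT method; mean ± SD of three independent experiments.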
(Formazan colour is commonly taken as a measure of viable cells.)

For another experiment, the system named is MCF7. As to the kind of experiment: Cytotoxicity against human MCF7 after 48 hrs by MTT assay. The note with it: for IC50: MCF7, 48 h. In kind it is functional, cell-based. The essentials: as §2
For another experiment, the system named is NCI-H460. The experiment in a line: Cytotoxicity against human NCI-H460 after 48 hrs by MTT assay. The format is functional, cell-based. The settings on record: for IC50: NCI-H460, 48 h. The essentials: as §2
In a further experiment the test system is SF-268. As to the kind of experiment: Cytotoxicity against human SF-268 after 48 hrs by MTT assay. The note with it: for IC50: SF-268, 48 h. The format is functional, cell-based. The procedure, abridged: as §2
The test system of the next experiment is HepG2. The experiment is described as §1. The format is functional. The essentials:
as §2

The IC50 is the concentration at which inhibition is half-maximal.

With `C[C@@H]1CC[C@@]2(OC1)O[C@H]1C[C@H]3[C@@H]4CC[C@H]5C[C@@H](O[C@@H]6O[C@H](CO)[C@H](O[C@@H]7O[C@H](CO)[C@@H](O)[C@H](O[C@@H]8OC[C@@H](O)[C@H](O)[C@H]8O)[C@H]7O[C@@H]7O[C@H](CO)[C@@H](O)[C@H](O)[C@H]7O)[C@H](O)[C@H]6O)CC[C@]5(C)[C@H]4CC[C@]3(C)[C@H]1[C@@H]2C` [DEGALACTOTIGONIN], the IC50 in experiment [1] is 0.25 µM; in the experiment on MCF7, 1.57 µM; in the experiment with NCI-H460, 4.49 µM; in the experiment with SF-268, 3.19 µM.
With `C[C@@H]1CC[C@@]2(OC1)O[C@H]1[C@H](O)[C@H]3[C@@H]4CC[C@H]5C[C@@H](O[C@@H]6O[C@H](CO)[C@H](O[C@@H]7O[C@H](CO)[C@@H](O)[C@H](O[C@@H]8OC[C@@H](O)[C@H](O)[C@H]8O)[C@H]7O[C@@H]7O[C@H](CO)[C@@H](O)[C@H](O)[C@H]7O)[C@H](O)[C@H]6O)CC[C@]5(C)[C@H]4CC[C@]3(C)[C@H]1[C@@H]2C`, the Activity result in the experiment with HepG2, in the experiment on MCF7, with NCI-H460 and in the experiment on SF-268 was “Not toxic” throughout.
`C[C@@H]1C[C@H](O)[C@@]2(OC1=O)O[C@H]1C[C@H]3[C@@H]4CC[C@H]5C[C@@H](O[C@@H]6O[C@H](CO)[C@H](O[C@@H]7O[C@H](CO)[C@@H](O)[C@H](O[C@@H]8OC[C@@H](O)[C@H](O)[C@H]8O)[C@H]7O[C@@H]7OC[C@H](O)[C@H](O)[C@H]7O)[C@H](O)[C@H]6O[C@@H]6O[C@@H](C)[C@H](O)[C@@H](O)[C@H]6O)CC[C@]5(C)[C@H]4CC[C@]3(C)[C@H]1[C@@H]2C`: the Activity result in the experiment on HepG2, in the experiment with MCF7, in the experiment on NCI-H460 and in the experiment with SF-268 was “Not toxic” each time.
As for `CC[C@@]1(O)C(=O)OCc2c1cc1n(c2=O)Cc2cc3cc(O)ccc3nc2-1` [HYDROXYCAMPTOTHECIN], the IC50 was determined as 6.49 µM in experiment [1], 19.1 µM in the experiment on MCF7, 38.6 µM in the experiment on NCI-H460 and 29.9 µM with SF-268.
Regarding `C[C@H]1CO[C@@]2(O[C@H]3C[C@H]4[C@@H]5CC[C@H]6C[C@@H](O[C@@H]7O[C@H](CO)[C@H](O[C@@H]8O[C@H](CO)[C@@H](O)[C@H](O[C@@H]9OC[C@@H](O)[C@H](O)[C@H]9O)[C@H]8O[C@@H]8O[C@H](CO)[C@@H](O)[C@H](O)[C@H]8O)[C@H](O)[C@H]7O)CC[C@]6(C)[C@H]5CC[C@]4(C)[C@H]3[C@@H]2C)[C@@H](O[C@@H]2O[C@H](CO)[C@@H](O)[C@H](O)[C@H]2O)C1`, the Activity entry in the experiment with HepG2, in the experiment on MCF7, in the experiment with NCI-H460 and in the experiment on SF-268 was “Not toxic” throughout.
On to `C[C@@H]1CC[C@@]2(OC1)O[C@H]1C[C@H]3[C@@H]4CC=C5C[C@@H](O[C@@H]6O[C@H](CO)[C@@H](O[C@@H]7O[C@@H](C)[C@H](O)[C@@H](O)[C@H]7O[C@@H]7O[C@H](CO)[C@@H](O)[C@H](O)[C@H]7O)[C@H](O)[C@H]6O[C@@H]6O[C@@H](C)[C@H](O)[C@@H](O)[C@H]6O)CC[C@]5(C)[C@H]4CC[C@]3(C)[C@@]1(O)[C@@H]2C`, for which the Activity entry with HepG2, in the experiment on MCF7, in the experiment on NCI-H460 and with SF-268 was “Not toxic” throughout.
For the molecule `C[C@@H]1C[C@H](O)[C@@]2(OC1=O)O[C@H]1[C@H](O)[C@H]3[C@@H]4CC[C@H]5C[C@@H](O[C@@H]6O[C@H](CO)[C@H](O[C@@H]7O[C@H](CO)[C@@H](O)[C@H](O[C@@H]8O[C@H](CO)[C@@H](O)[C@H](O)[C@H]8O)[C@H]7O[C@@H]7O[C@H](CO)[C@@H](O)[C@H](O)[C@H]7O)[C@H](O)[C@H]6O)CC[C@]5(C)[C@H]4CC[C@]3(C)[C@H]1[C@@H]2C`, the Activity entry in the experiment on HepG2, in the experiment on MCF7, in the experiment on NCI-H460 and with SF-268 was “Not toxic” in each case.
Consider `C[C@@H]1C[C@H](O)[C@@]2(OC1=O)O[C@H]1[C@H](O)[C@H]3[C@@H]4CC[C@H]5C[C@@H](O[C@@H]6O[C@H](CO)[C@H](O[C@@H]7O[C@H](CO)[C@@H](O)[C@H](O[C@@H]8OC[C@@H](O)[C@H](O)[C@H]8O)[C@H]7O[C@@H]7OC[C@H](O)[C@H](O)[C@H]7O)[C@H](O)[C@H]6O[C@@H]6O[C@@H](C)[C@H](O)[C@@H](O)[C@H]6O)CC[C@]5(C)[C@H]4CC[C@]3(C)[C@H]1[C@@H]2C`, for which the Activity result in the experiment with HepG2, in the experiment with MCF7, in the experiment on NCI-H460 and in the experiment on SF-268 was “Not toxic” in each case.
